Test results from publication PMC10500652 (ACS Omega, 2023).

Columns and labels:
[1] = system: Ct-DNA; settings: value reported in the literature; cited from earlier work
[2] = system: HeLa; test: MTT cytotoxicity assay, HeLa; type: cell-based, human; settings: for IC50: read-out: IC50 HeLa, MTT, 48 h incubation; for selectivity factor HeLa: ratio of IC50 HEK-293 / HeLa
Outline: (§1)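 Cells kept in DMEM with 10% FBS, 1% nonessential amino acids and 1% antibiotic-antimycotic at 37 °C, 95% humidity, CO2, and trypsinised at 80% confluence. Seeded 1 × 10^4 cells/well, grown 24 h, then exposed to test compound. MTT read-out at 570 nm, in triplicate. % growth inhibition = 100 − (AD × 100/AB), against vehicle wells.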

[3] = system: MCF-7; test: MTT cytotoxicity assay, MCF-7; type: cell-based, human; settings: for IC50: read-out: IC50 MCF 7, MTT, 48 h incubation; for selectivity factor MCF-7: ratio of IC50 HEK-293 / MCF-7
Outline: as §1

[4] = system: U87MG; test: MTT cytotoxicity assay, U87MG; type: cell-based, human; settings: for IC50: read-out: IC50 U87MG, MTT, 48 h incubation; for selectivity factor U87MG: ratio of IC50 HEK-293 / U87MG
Outline: as §1

[5] = system: HEK293; test: MTT cytotoxicity assay, HEK293; type: cell-based, human; settings: read-out: IC50 HEK293, 48 h incubation, normal cell line
Outline: as §1

[6] = system: MCF-7 cells; test: Apoptosis, Annexin V FITC/PI assay; type: cell-based, human; settings: 15 μM, 24 h
[7] = system: MCF-7 cells; test: Cell cycle analysis; type: cell-based, human; settings: 8 μM, 24 h
Outline: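 MCF-7 cells (1 × 10^6) grown 24 h, exposed to test compound in medium 24 h, then harvested by centrifugation. Fixed at 4 °C overnight and washed twice with cold PBS. Stained 15 min in the dark with 0.05 mg/ml PI plus 0.05 mg/ml RNaseA in sheath fluid. DNA content measured by flow cytometry to give percentage of cells in each cycle phase.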

[8] = Fluorescence quantum yield; type: physicochemical; settings: relative to quinine sulfate; 0.1% DMSO buffer solution, pH 7.2
Outline: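 Relative emission quantum yield against quinine sulfate in H2SO4 (excitation 350 nm, emission 452 nm, ΦR 0.50). Calculated from integrated emission peak area, absorbance at λmax and refractive indices of sample and reference solvents.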

[9] = Solubility; type: physicochemical
[10] = Molar conductivity measurement; type: physicochemical; settings: for molar conductance ^M in 10% DMSO: 10% aqueous DMSO; for molar conductance ^M in DMSO: pure DMSO
Outline: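 Conductivity of test compound at 3 × 10^-5 M in DMSO and in aqueous DMSO, measured with a conductivity meter of cell constant 1.0 cm^-1.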

[11] = system: Ct-DNA; test: Ct-DNA binding by UV absorption titration; set-up: species or system calf; settings: on titration with Ct-DNA, Tris-HCl/NaCl buffer
Outline: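 UV absorbance titration: Ct-DNA (purity checked by OD 260/280) added stepwise from stock to test compound held fixed at 20 μM in 5 mM Tris-HCl/50 mM NaCl. Intrinsic binding constant Kb from slope/intercept of linear fit. Hypochromicity %H = (A0 − AF)/A0 × 100, AF taken when absorbance stops changing.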

[12] = system: Ct-DNA; test: Ethidium bromide displacement; type: binding, calf; settings: for KSV, Stern–Volmer quenching constant: EtBr–Ct-DNA adduct
Outline: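 EtBr–Ct-DNA adduct (EtBr 8 μM) titrated with test compound at 5–60 μM; drop in EtBr emission followed. KSV from linear Stern–Volmer fit of I0/I vs [complex]. Kapp from the concentration giving 50% quenching: Kapp × [compound]50 = KEtBr × [EtBr], with KEtBr 1.0 × 10^7 M^-1.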

[13] = molecular target: BSA (Bos taurus, UniProt P02769); test: BSA binding, tryptophan emission quenching; set-up: species or system bovine; settings: for KBSA, Stern–Volmer quenching constant: BSA fluorescence at 340 nm; for K, binding constant with BSA / n, number of binding sites: Scatchard plot; for kq, quenching rate constant: from KBSA and τ0 = 1 × 10^–8 s
Outline: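 BSA prepared at 2 × 10^-6 M in Tris-HCl/NaCl buffer and titrated with increasing amounts of aqueous test compound. Mixed gently 5 min after each addition; tryptophan emission read at 340 nm with excitation at 295 nm. KBSA from Stern–Volmer plot of I0/I vs [complex]; kq = KBSA/τ0 with τ0 1 × 10^-8. K and n from log((I0−I)/I) vs log[Q].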

[14] = Lipophilicity, n-octanol/water partition coefficient by shake-flask method; type: physicochemical; settings: UV detection
Outline: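 Shake-flask partition: test compound dissolved in octanol/water and shaken 24 h. Phases separated by settling over 30 min or centrifuging 5000 rpm for 20 min, collected without cross-contamination. Compound in each phase quantified by UV-vis at room temperature. log Po/w = log([octanol]/[aqueous]); mean of three independent experiments.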

BSA, sequence (P02769 25-607): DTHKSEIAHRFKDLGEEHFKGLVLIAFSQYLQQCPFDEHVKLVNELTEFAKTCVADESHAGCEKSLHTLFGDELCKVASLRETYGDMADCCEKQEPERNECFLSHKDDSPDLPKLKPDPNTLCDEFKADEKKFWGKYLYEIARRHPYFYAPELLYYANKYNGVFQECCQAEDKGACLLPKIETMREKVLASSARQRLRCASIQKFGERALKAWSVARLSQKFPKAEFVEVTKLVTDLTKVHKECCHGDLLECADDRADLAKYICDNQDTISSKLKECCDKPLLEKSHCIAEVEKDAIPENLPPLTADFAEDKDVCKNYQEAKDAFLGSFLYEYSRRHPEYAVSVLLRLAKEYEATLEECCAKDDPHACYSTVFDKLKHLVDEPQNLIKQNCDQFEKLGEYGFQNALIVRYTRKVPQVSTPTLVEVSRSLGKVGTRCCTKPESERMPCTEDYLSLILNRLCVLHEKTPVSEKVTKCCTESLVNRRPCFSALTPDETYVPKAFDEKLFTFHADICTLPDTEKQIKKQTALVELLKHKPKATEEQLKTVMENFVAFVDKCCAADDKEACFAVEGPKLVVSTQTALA

## CC[n+]1c(-c2ccccc2)c2cc(N)ccc2c2ccc(N)cc21 [EtBr, Ethidium bromide]
[1]
  KEtBr, binding constant of EtBr to DNA: 1.0 × 10^7 M^–1

## N.N.[Cl][Pt][Cl] [cisplatin, cis-diamminedichloroplatinum(II), reference compound]
[2]
  IC50: 16.4 ± 0.16 µM
[3]
  IC50: 20.1 ± 1.6 µM
[4]
  IC50: 16.9 ± 2.1 µM
[5]
  IC50: 34.8 µM
[6]
  early apoptosis: 12.00%
  late apoptosis: 32.04%
  necrotic cells: 3.12%

## COc1cc2c(c(OC)c1OC)-c1ccc(OC)c(=O)cc1[C@@H](NC(C)=O)CC2 [colchicine]
[7]
  G0/G1 phase cells: 54.11%
  G2/M phase cells: 34.60%
  S phase cells: 8.30%
  sub-G0 phase cells: 0.64%

## [(η^5-Cp*)Ir^IIICl(K^2-N,N-2(2-(4-(4-(Pyridin-2-yl)-1H-1,2,3-triazol-1-yl)butoxy)phenyl)benzo[d]thiazole)]Cl [Complex 7b]
[8]
  quantum yield (ϕf): 0.0004
[9]
  solubility in water / aqueous medium: very good solubility in aqueous medium
[10]
  molar conductance ^M in 10% DMSO: 26 S cm^2 mol^–1
  molar conductance ^M in DMSO: 5 S cm^2 mol^–1
[11]
  Δε, change in molar absorptivity: 46.66%
[12]; 50% quenching, [EtBr] = 8 μM, [DNA] = 120 μM
  Kapp, apparent DNA-binding constant: 0.14 × 10^7 M^–1
[12]
  KSV, Stern–Volmer quenching constant: 4 × 10^3 M^–1
[13]
  KBSA, Stern–Volmer quenching constant: 0.201 × 10^6 M^–1
  K, binding constant with BSA: 0.057 × 10^6 M^–1
  n, number of binding sites: 1.33
  kq, quenching rate constant: 2.01 × 10^13 M^–1 s^–1
[2]
  selectivity factor HeLa: 6.31
  IC50: 15.8 ± 0.7 µM
[3]
  selectivity factor MCF-7: 2.45
  IC50: 40.9 ± 1.8 µM
[4]
  selectivity factor U87MG: 1
  IC50: > 100 µM
[5]
  IC50: > 100 µM

## [Re^I(CO)3Cl(K^2-N,N-2-(2-(4-(4-(Pyridin-2-yl)-1H-1,2,3-triazol-1-yl)butoxy)phenyl)benzo[d]thiazole)] [Complex 7c]
[8]
  quantum yield (ϕf): 0.0140
[14]
  log Po/w (n-octanol/water partition coefficient): 0.3180
[9]
  solubility in water / aqueous medium: poor solubility in water
[10]
  molar conductance ^M in 10% DMSO: 22 S cm^2 mol^–1
  molar conductance ^M in DMSO: 9 S cm^2 mol^–1
[11]
  Δε, change in molar absorptivity: 27.12%
[12]
  KSV, Stern–Volmer quenching constant: 8.2 × 10^3 M^–1
[13]
  KBSA, Stern–Volmer quenching constant: 0.296 × 10^6 M^–1
  K, binding constant with BSA: 0.087 × 10^6 M^–1
  n, number of binding sites: 1.21
  kq, quenching rate constant: 2.9 × 10^13 M^–1 s^–1
[2]
  selectivity factor HeLa: 5.15
  IC50: 19.4 ± 0.19 µM
[3]
  selectivity factor MCF-7: 2.44
  IC50: 40.9 ± 1.4 µM
[4]
  selectivity factor U87MG: 1.31
  IC50: 76 ± 3.5 µM
[5]
  IC50: > 100 µM
